Source: ChEMBL document CHEMBL1129465, “Polyamine analogue regulation of NMDA MK-801 binding: a structure-activity study” (J Med Chem, 1996)

Key:
Type in all cases: ADME
[1] = Acid base constant value for N1 atom; settings: read-out: pKa1
In short: (§1)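 Potentiometric titration: the polyamine hydrochloride salt was first converted to the free amine by adding base, then titrated in 0.1 N KCl. Each nitrogen's pKa was estimated by a nonlinear least-squares computer fit of the titration curve. Fractions of the protonated species were then simulated from the measured pKa values.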

[2] = Acid base constant value for N2 atom; settings: read-out: pKa2; in short: as §1
[3] = Acid base constant value for N4 atom; settings: read-out: pKa4; in short: as §1
[4] = Acid base constant value for N3 atom; settings: read-out: pKa3; in short: as §1

Structure (SMILES)	pKa [1]	pKa [2]	pKa [3]	pKa [4]
NCCCCNCCCCNCCCCN	11.2	10.4	8.72	9.57
NCCCNCCCNCCCN [THERMINE]	10.6	9.8	7.51	8.35
C(CCNC1CCNCC1)CNC1CCNCC1	11.4	10.7	7.6	9.02
CCNCCCNCCCCNCCCNCC [BIS(ETHYL)SPERMINE]	11.2	10.8	8.25	9.42
C(CNC1CCNCC1)CNC1CCNCC1	11.2	10.7	7.14	8.88
CCNCCCNCCCNCCCNCC [BIS(ETHYL)NORSPERMINE]	10.8	9.91	7.68	8.51
c1cc(NCCCNc2ccncc2)ccn1	9.55	9.14	< 2	< 2
CCNCCCCNCCCCNCCCCNCC [DIETHYLHOMOSPERMINE]	11.1	10.8	8.91	9.73
C(CCNCCC1CCNCC1)CNCCC1CCNCC1	10.9	10.8	9.1	10
